Assay [1] deals with T1, C-type lectin domain family 7 member A (Mus musculus) (UniProt Q6QLQ4).
T1 sequence (whole entry): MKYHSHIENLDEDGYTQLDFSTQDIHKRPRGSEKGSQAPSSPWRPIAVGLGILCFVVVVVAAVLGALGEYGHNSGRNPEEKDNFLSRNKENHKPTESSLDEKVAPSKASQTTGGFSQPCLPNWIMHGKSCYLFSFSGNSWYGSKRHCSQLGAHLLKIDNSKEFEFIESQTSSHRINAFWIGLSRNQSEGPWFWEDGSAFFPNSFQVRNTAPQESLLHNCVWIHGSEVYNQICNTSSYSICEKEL
As to the kind of experiment: Inhibition of mouse N-terminal hexahistidine-tagged C-type lectin domain of Dectin-1 expressed in Escherichia coli BL21 (DE3) binding to solid-supported schizophyllan pretreated for 30 mins prior SPG addition measured after 1 hr by competitive ELISA relative to SPG. A general note: An ELISA detects its analyte on a solid surface through an enzyme-linked reagent.

Assay [2] deals with T2, C-type lectin domain family 7 member A (Homo sapiens) (UniProt Q9BXN2).
T2 sequence (whole entry): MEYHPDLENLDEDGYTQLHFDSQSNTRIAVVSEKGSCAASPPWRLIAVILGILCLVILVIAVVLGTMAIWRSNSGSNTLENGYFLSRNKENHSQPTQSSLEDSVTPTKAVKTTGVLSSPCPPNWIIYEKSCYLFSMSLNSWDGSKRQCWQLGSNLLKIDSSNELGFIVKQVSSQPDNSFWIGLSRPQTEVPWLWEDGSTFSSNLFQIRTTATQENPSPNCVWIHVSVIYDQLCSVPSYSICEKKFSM
As to the kind of experiment: Agonist activity at Dectin-1 expressed in human 293T cells assessed as LPS-mediated NF-kappaB activation after 6 hrs by dual luciferase reporter gene assay. In kind it is functional, cell-based. In outline: (§1)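 293T cells were plated at 1 × 10⁴ cells/well in DMEM with 10% FBS for 20 h at 37 °C, 5% CO₂. They were then lipofected for 18 h. Dectin-1 wells received Dectin-1A, CARD9 and Bcl10 plasmids; TLR4 wells received TLR4 and MD-2 plasmids. Both received NF-κB-RE firefly and TK-Renilla reporters. Cells were stimulated 6 h with oligosaccharides, SPG, or oligosaccharides plus LPS. Read-out was the firefly/Renilla dual-luciferase ratio.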
For orientation: A reporter such as luciferase makes a cellular process visible.

Assay [3] addresses T1, C-type lectin domain family 7 member A (Mus musculus). Nature of the assay: Binding affinity to mouse N-terminal hexahistidine-tagged C-type lectin domain of Dectin-1 expressed in Escherichia coli BL21 (DE3) by STD-NMR analysis. In outline:
(§2)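 Protein was mouse Dectin-1 CTLD (Gly113–Leu244) with an N-terminal His6 tag and thrombin site, expressed in E. coli BL21(DE3)codonplus in LB. Expression was induced 6 h at 37 °C. Inclusion bodies were solubilized in 8 M urea, 50 mM Tris-HCl pH 8.0, 50 mM NaCl. Protein was refolded 16 h at 4 °C by dilution into 200 mM Tris-HCl pH 8.0, 0.4 M L-arginine, 5.0 mM GSH, 0.5 mM GSSG, then purified. Ligand was titrated at 0–25 molar equivalents with ¹H NMR monitoring.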

Assay [4] has as its target Toll-like receptor 4 (Homo sapiens) (UniProt O00206). As to the kind of experiment: Agonist activity at TLR4 expressed in human 293T cells assessed as LPS-mediated NF-kappaB activation after 6 hrs by dual luciferase reporter gene assay. Type of assay: functional, cell-based. In outline:
as §1

For assay [5], the target named is T1, C-type lectin domain family 7 member A (Mus musculus). As to the kind of experiment: Binding affinity to mouse N-terminal hexahistidine-tagged C-type lectin domain of Dectin-1 expressed in Escherichia coli BL21 (DE3) by measuring saturation transfer difference amplification factor. In outline:
as §2

Activity calls are given as the source filed them. The calls are words filed in the database; no cut-off is given here.

Sequence of Toll-like receptor 4 (Homo sapiens) (O00206 whole entry): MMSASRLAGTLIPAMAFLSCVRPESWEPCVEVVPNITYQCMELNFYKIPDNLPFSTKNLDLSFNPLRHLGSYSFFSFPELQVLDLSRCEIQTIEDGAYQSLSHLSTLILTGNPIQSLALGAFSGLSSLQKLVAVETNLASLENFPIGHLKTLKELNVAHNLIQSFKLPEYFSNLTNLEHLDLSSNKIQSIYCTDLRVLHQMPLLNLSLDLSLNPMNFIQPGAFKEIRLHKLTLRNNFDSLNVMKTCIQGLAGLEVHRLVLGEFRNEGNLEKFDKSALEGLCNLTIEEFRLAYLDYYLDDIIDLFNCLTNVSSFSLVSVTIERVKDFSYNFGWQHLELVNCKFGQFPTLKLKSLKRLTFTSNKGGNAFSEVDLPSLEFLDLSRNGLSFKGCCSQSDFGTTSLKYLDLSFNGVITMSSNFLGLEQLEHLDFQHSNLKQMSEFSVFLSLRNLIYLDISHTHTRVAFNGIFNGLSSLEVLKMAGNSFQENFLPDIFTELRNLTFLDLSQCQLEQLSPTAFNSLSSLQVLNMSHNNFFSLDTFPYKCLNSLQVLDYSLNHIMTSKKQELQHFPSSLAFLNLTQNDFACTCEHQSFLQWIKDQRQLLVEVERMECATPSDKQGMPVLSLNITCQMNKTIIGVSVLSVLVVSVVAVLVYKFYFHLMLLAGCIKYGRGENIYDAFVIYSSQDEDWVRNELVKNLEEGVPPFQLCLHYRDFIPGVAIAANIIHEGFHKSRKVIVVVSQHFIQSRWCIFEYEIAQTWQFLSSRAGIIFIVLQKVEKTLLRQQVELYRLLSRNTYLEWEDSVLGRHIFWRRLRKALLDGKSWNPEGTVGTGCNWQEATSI

Take `NCCCCCCO[C@@H]1O[C@H](CO)[C@@H](O)[C@H](O[C@@H]2O[C@H](CO)[C@@H](O)[C@H](O[C@@H]3O[C@H](CO)[C@@H](O)[C@H](O[C@@H]4O[C@H](CO)[C@@H](O)[C@H](O[C@@H]5O[C@H](CO)[C@@H](O)[C@H](O[C@@H]6O[C@H](CO[C@@H]7O[C@H](CO)[C@@H](O)[C@H](O)[C@H]7O)[C@@H](O)[C@H](O[C@@H]7O[C@H](CO)[C@@H](O)[C@H](O[C@@H]8O[C@H](CO)[C@@H](O)[C@H](O)[C@H]8O)[C@H]7O)[C@H]6O)[C@H]5O)[C@H]4O)[C@H]3O)[C@H]2O)[C@H]1O`: the result in assay [1] and in assay [2] was inactive.

In the case of `NCCCCCCO[C@@H]1O[C@H](CO)[C@@H](O)[C@H](O[C@@H]2O[C@H](CO)[C@@H](O)[C@H](O[C@@H]3O[C@H](CO)[C@@H](O)[C@H](O[C@@H]4O[C@H](CO)[C@@H](O)[C@H](O[C@@H]5O[C@H](CO)[C@@H](O)[C@H](O[C@@H]6O[C@H](CO)[C@@H](O)[C@H](O[C@@H]7O[C@H](CO)[C@@H](O)[C@H](O[C@@H]8O[C@H](CO)[C@@H](O)[C@H](O[C@@H]9O[C@H](CO)[C@@H](O)[C@H](O[C@@H]%10O[C@H](CO[C@@H]%11O[C@H](CO)[C@@H](O)[C@H](O)[C@H]%11O)[C@@H](O)[C@H](O[C@@H]%11O[C@H](CO)[C@@H](O)[C@H](O[C@@H]%12O[C@H](CO)[C@@H](O)[C@H](O)[C@H]%12O)[C@H]%11O)[C@H]%10O)[C@H]9O)[C@H]8O)[C@H]7O)[C@H]6O)[C@H]5O)[C@H]4O)[C@H]3O)[C@H]2O)[C@H]1O`, the result in assay [1] and in assay [2] was inactive.

For `NCCCCCCO[C@@H]1O[C@H](CO)[C@@H](O)[C@H](O[C@@H]2O[C@H](CO)[C@@H](O)[C@H](O[C@@H]3O[C@H](CO)[C@@H](O)[C@H](O[C@@H]4O[C@H](CO)[C@@H](O)[C@H](O[C@@H]5O[C@H](CO)[C@@H](O)[C@H](O[C@@H]6O[C@H](CO)[C@@H](O)[C@H](O[C@@H]7O[C@H](CO)[C@@H](O)[C@H](O[C@@H]8O[C@H](CO)[C@@H](O)[C@H](O[C@@H]9O[C@H](CO)[C@@H](O)[C@H](O[C@@H]%10O[C@H](CO)[C@@H](O)[C@H](O[C@@H]%11O[C@H](CO)[C@@H](O)[C@H](O[C@@H]%12O[C@H](CO)[C@@H](O)[C@H](O[C@@H]%13O[C@H](CO)[C@@H](O)[C@H](O[C@@H]%14O[C@H](CO)[C@@H](O)[C@H](O[C@@H]%15O[C@H](CO)[C@@H](O)[C@H](O[C@@H]%16O[C@H](CO)[C@@H](O)[C@H](O)[C@H]%16O)[C@H]%15O)[C@H]%14O)[C@H]%13O)[C@H]%12O)[C@H]%11O)[C@H]%10O)[C@H]9O)[C@H]8O)[C@H]7O)[C@H]6O)[C@H]5O)[C@H]4O)[C@H]3O)[C@H]2O)[C@H]1O`, the fold change (FC) in assay [1] was 10. For the same compound, the result in assay [2], in assay [3] and in assay [5] was Active. In assay [4], the result was inactive.

Regarding `NCCCCCCO[C@@H]1O[C@H](CO)[C@@H](O)[C@H](O[C@@H]2O[C@H](CO)[C@@H](O)[C@H](O[C@@H]3O[C@H](CO)[C@@H](O)[C@H](O[C@@H]4O[C@H](CO)[C@@H](O)[C@H](O[C@@H]5O[C@H](CO)[C@@H](O)[C@H](O[C@@H]6O[C@H](CO)[C@@H](O)[C@H](O[C@@H]7O[C@H](CO)[C@@H](O)[C@H](O[C@@H]8O[C@H](CO)[C@@H](O)[C@H](O[C@@H]9O[C@H](CO)[C@@H](O)[C@H](O[C@@H]%10O[C@H](CO)[C@@H](O)[C@H](O[C@@H]%11O[C@H](CO)[C@@H](O)[C@H](O[C@@H]%12O[C@H](CO)[C@@H](O)[C@H](O)[C@H]%12O)[C@H]%11O)[C@H]%10O)[C@H]9O)[C@H]8O)[C@H]7O)[C@H]6O)[C@H]5O)[C@H]4O)[C@H]3O)[C@H]2O)[C@H]1O`, the outcome in assay [1], in assay [2] and in assay [4] was inactive.

In the case of `NCCCCCCO[C@@H]1O[C@H](CO)[C@@H](O)[C@H](O[C@@H]2O[C@H](CO)[C@@H](O)[C@H](O[C@@H]3O[C@H](CO)[C@@H](O)[C@H](O[C@@H]4O[C@H](CO)[C@@H](O)[C@H](O[C@@H]5O[C@H](CO)[C@@H](O)[C@H](O[C@@H]6O[C@H](CO)[C@@H](O)[C@H](O[C@@H]7O[C@H](CO)[C@@H](O)[C@H](O[C@@H]8O[C@H](CO)[C@@H](O)[C@H](O)[C@H]8O)[C@H]7O)[C@H]6O)[C@H]5O)[C@H]4O)[C@H]3O)[C@H]2O)[C@H]1O`, the outcome in assay [1], in assay [2] and in assay [4] was inactive.

For the compound `NCCCCCCO[C@@H]1O[C@H](CO)[C@@H](O)[C@H](O[C@@H]2O[C@H](CO)[C@@H](O)[C@H](O[C@@H]3O[C@H](CO)[C@@H](O)[C@H](O[C@@H]4O[C@H](CO)[C@@H](O)[C@H](O[C@@H]5O[C@H](CO)[C@@H](O)[C@H](O[C@@H]6O[C@H](CO)[C@@H](O)[C@H](O[C@@H]7O[C@H](CO)[C@@H](O)[C@H](O[C@@H]8O[C@H](CO)[C@@H](O)[C@H](O[C@@H]9O[C@H](CO)[C@@H](O)[C@H](O[C@@H]%10O[C@H](CO)[C@@H](O)[C@H](O[C@@H]%11O[C@H](CO)[C@@H](O)[C@H](O[C@@H]%12O[C@H](CO)[C@@H](O)[C@H](O[C@@H]%13O[C@H](CO)[C@@H](O)[C@H](O[C@@H]%14O[C@H](CO[C@@H]%15O[C@H](CO)[C@@H](O)[C@H](O)[C@H]%15O)[C@@H](O)[C@H](O[C@@H]%15O[C@H](CO)[C@@H](O)[C@H](O[C@@H]%16O[C@H](CO)[C@@H](O)[C@H](O)[C@H]%16O)[C@H]%15O)[C@H]%14O)[C@H]%13O)[C@H]%12O)[C@H]%11O)[C@H]%10O)[C@H]9O)[C@H]8O)[C@H]7O)[C@H]6O)[C@H]5O)[C@H]4O)[C@H]3O)[C@H]2O)[C@H]1O`, in assay [1], the fold change (FC) was determined as 10. For the same compound, the result in assay [2] was Active.

Values taken from ChEMBL document CHEMBL2034828, “Synthesis of β(1,3) oligoglucans exhibiting a Dectin-1 binding affinity and their biological evaluation” (Bioorg Med Chem, 2012).
